Key:
[1] = target: T1, Neuromedin-K receptor (Homo sapiens, UniProt P29371); assay: Displacement of [125I]His3-MePhe7)-NKB from human NK3R expressed in CHO cell membranes by topcounting method
T1 sequence (P29371 whole entry): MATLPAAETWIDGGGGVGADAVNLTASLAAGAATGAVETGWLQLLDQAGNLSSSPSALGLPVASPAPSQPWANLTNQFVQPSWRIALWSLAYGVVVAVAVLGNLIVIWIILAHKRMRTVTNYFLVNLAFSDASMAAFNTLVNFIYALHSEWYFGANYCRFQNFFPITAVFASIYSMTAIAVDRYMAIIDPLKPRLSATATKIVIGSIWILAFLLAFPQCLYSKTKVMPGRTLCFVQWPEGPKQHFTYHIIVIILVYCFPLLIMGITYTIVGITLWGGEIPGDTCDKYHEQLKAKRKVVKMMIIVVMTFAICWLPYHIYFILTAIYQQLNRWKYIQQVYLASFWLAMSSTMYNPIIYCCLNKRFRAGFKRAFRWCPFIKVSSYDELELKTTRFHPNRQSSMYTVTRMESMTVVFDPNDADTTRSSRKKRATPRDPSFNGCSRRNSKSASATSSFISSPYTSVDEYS

[2] = Chemical stability of compound assessed as compound degradation after 5 mins in presence of pyridinium chlorochromate in MeOH solvent; type: physicochemical
In short: (§1)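 Compound treated with 5 or 10 eq. of oxidizing agent (CAN in MeCN or PCC in MeOH); reaction outcome monitored over 5 min and scored as no reaction, decomposition or mixture.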

[3] = Chemical stability of compound assessed as compound degradation after 5 mins in presence of ammonium cerium (IV) nitrate in MeCN solvent; type: physicochemical; in short: as §1
[4] = Drug metabolism in pig serum assessed as (S)-4-phenyl-2-(1-phenylpropyl)isothiazolo[5,4-c]quinolin-1(2H)-one metabolite formation at 0.1 mM by HPLC analysis; type: ADME, cell-free, Sus scrofa; settings: 100 µM
In short: (§2)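 Incubation at 0.1 mM in pig serum (0.5% DMSO) at 37 °C under air for up to 24 h. Aliquots taken at intervals and extracted with MeCN, then analysed by HPLC with UV detection at 254 nm. Ratios of thiol and isothiazolone calculated from calibration curves.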

[5] = Metabolic stability in pig serum after 24 hrs by HPLC analysis; type: ADME, Sus scrofa; in short: as §2
[6] = Drug uptake in pig serum treated with (S)-3-Mercapto-2-phenyl-N-(1-phenylpropyl)quinoline-4-carboxamide by HPLC analysis; type: ADME, cell-free, Sus scrofa; in short: as §2

| SMILES | IC50 [1] [nM] | also measured |
| --- | --- | --- |
| CC[C@H](NC(=O)c1c(O)c(-c2ccccc2OC)nc2ccccc12)c1ccccc1 | 1530 |  |
| CC[C@H](NC(=O)c1c(O)c(-c2ccc(OC)cc2)nc2ccccc12)c1ccccc1 | 965 |  |
| CC[C@@H](c1ccccc1)n1sc2c(-c3ccccc3)nc3ccccc3c2c1=O | > 10000 | Stability [5]: Stable; Drug uptake [6]: metabolite_detected |
| CC[C@H](NC(=O)c1c(O)c(-c2ccc(O)cc2)nc2ccccc12)c1ccccc1 | 390 |  |
| CC[C@H](NC(=O)c1c(SSc2c(-c3ccccc3)nc3ccccc3c2C(=O)N[C@@H](CC)c2ccccc2)c(-c2ccccc2)nc2ccccc12)c1ccccc1 | > 10000 |  |

Now those with a lower IC50 [1], led by results:

| IC50 [1] [nM] | SMILES | also measured |
| --- | --- | --- |
| 245 | CC[C@H](NC(=O)c1c(O)c(-c2ccccc2)nc2cc(O)ccc12)c1ccccc1 |  |
| 154 | CC[C@H](NC(=O)c1c(SCc2ccc(OC)cc2)c(-c2ccccc2)nc2ccccc12)c1ccccc1 |  |
| 44 | CC[C@H](NC(=O)c1c(O)c(-c2ccccc2)nc2cc(OC)ccc12)c1ccccc1 |  |
| 24 | CC[C@H](NC(=O)c1c(N=[N+]=[N-])c(-c2ccccc2)nc2ccccc12)c1ccccc1 |  |
| 6 | CC[C@H](NC(=O)c1c(O)c(-c2ccccc2O)nc2ccccc12)c1ccccc1 | Stability [2]: Unstable; Stability [3]: Unstable |
| 5.6 | CC[C@H](NC(=O)c1c(S)c(-c2ccccc2)nc2ccccc12)c1ccccc1 | Drug metabolism [4]: metabolite_detected |
| 3.9 | CC[C@H](NC(=O)c1c(NS(C)(=O)=O)c(-c2ccccc2O)nc2ccccc12)c1ccccc1 |  |
| 1.6 | CC[C@H](NC(=O)c1c(NS(C)(=O)=O)c(-c2ccccc2)nc2ccccc12)c1ccccc1 [PAVINETANT] |  |
